Our source for the Activity, inhibition and viability values is ChEMBL document CHEMBL4813921, “Optimization of WZ4003 as NUAK inhibitors against human colorectal cancer” (Eur J Med Chem, 2021).

Molecules are shown by their SMILES. The source made the active and inactive calls. The rule behind the calls is not given here.

The nature of series [1]: Toxicity against BALB/c-nu/nu mouse xenografted with human SW480 cells assessed as morphological changes in spleen at 10 to 20 mg/kg, ip administered every 2 days for 18 days by H and E staining based analysis. In kind it is organism-based. The settings on record: in vivo, 432 h, dose 10-20 mg/kg, time 18 day. An outline of the steps:
(§1)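 After 18 days of ip dosing every two days in SW480-xenografted nude mice, heart, liver, spleen, lung and kidney harvested, sectioned, HE-stained, examined at ×400.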
(In general: Xenograft models place foreign cells or tissue in a host animal.)

For series [2], the system named is SW480. Description: Antitumour activity against human SW480 cells xenografted in Balb/c-nu/nu mouse assessed as reduction in Ki67 expression in tumor at 20 mg/kg, ip administered every 2 days for 18 days by immunohistochemical assay. The settings on record: time 18.0 day. In kind it is functional, organism-based. In short, it runs like this: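 SW480 xenografts in nude mice (n = 6 per group) treated ip every two days for 18 days. Excised tumours sectioned for HE and Ki67 staining, examined at ×400.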

The subject of series [3] is U2OS. Description: Antiproliferative activity against human U2OS cells assessed as reduction in cell viability at 10 uM measured after 1 to 5 days by MTT assay. It is filed as functional. Conditions: time 1-5 day. An outline of the steps:
(§2)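 MTT viability read daily over 1–5 days of exposure to 10 μM compound; mean ± SD, n = 3.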
For orientation: Tetrazolium assays rely on reduction of a dye to a coloured formazan, in cell work by metabolically active cells.

The target in series [4] is T1, NUAK family SNF1-like kinase 1 (Homo sapiens) (UniProt O60285).
T1 sequence (whole entry): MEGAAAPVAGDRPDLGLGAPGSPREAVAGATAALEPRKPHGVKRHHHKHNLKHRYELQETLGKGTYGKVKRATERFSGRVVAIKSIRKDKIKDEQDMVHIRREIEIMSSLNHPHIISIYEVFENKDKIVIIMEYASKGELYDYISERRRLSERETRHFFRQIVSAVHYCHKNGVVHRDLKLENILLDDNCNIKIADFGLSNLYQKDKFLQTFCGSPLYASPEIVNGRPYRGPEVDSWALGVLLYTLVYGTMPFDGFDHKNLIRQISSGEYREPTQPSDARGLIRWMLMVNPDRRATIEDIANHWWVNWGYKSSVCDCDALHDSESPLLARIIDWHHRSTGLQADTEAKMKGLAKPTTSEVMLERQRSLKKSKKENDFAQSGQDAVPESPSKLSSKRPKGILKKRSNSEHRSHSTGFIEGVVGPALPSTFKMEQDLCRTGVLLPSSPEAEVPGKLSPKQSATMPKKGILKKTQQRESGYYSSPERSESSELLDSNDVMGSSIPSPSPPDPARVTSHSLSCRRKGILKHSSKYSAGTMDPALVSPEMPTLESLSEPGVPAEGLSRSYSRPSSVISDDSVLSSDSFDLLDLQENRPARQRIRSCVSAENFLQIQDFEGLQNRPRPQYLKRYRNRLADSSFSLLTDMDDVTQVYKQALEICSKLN
Description: Inhibition of NUAK1 (unknown origin) at 10 uM using CHKtide as substrate in presence of ATP measured after 60 mins by ADP-Glo assay. In general terms: ADP-Glo first removes unused ATP, then detects ADP through luciferase.

The test system of series [5] is SW480. Kind of series: Antiproliferative activity against human SW480 cells assessed as reduction in cell viability at 10 uM measured after 1 to 5 days by MTT assay relative to control. It is filed as functional, cell-based. Conditions: time 1-5 day. In short, it runs like this:
as §2

In series [6] the test system is HCT-116. Kind of series: Induction of cell cycle arrest in human HCT-116 cells assessed as increase in accumulation at G2/M phase at 10 uM measured after 48 hrs by PI/RNaseA staining based flow cytometry assay. In kind it is functional.
Series [7] is described as follows: Toxicity against BALB/c-nu/nu mouse xenografted with human SW480 cells assessed as morphological changes in kidney at 10 to 20 mg/kg, ip administered every 2 days for 18 days by H and E staining based analysis. Conditions: in vivo, 432 h, dose 10-20 mg/kg, time 18 day. It is filed as organism-based. An outline of the steps: as §1
Series [8] relates to SW480. Kind of series: Inhibition of colony formation in human SW480 cells measured after 14 days by crystal violet staining based microcopic analysis. In kind it is functional, cell-based. The settings on record: dose 0.5-2 µM, time 14.0 day. An outline of the steps:
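Clonogenic assay with 14-day exposure to a range of compound concentrations; colonies stained with crystal violet and imaged by microscopy; compared with untreated cells.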

Series [9] has as its system U2OS. Kind of series: Induction of apoptosis in human U2OS cells assessed as early apoptotic cells at 10 uM measured after 48 hrs by Annexin V-FITC/PI staining based flow cytometry method (reference value: 2.8%). In kind it is functional.
Series [10] relates to HCT-116. Description: Induction of apoptosis in human HCT-116 cells assessed as late apoptotic cells at 10 uM measured after 48 hrs by Annexin V-FITC/PI staining based flow cytometry method (reference value: 1.6%). It is filed as functional.
In series [11] the test system is SW480. Kind of series: Induction of ROS generation in human SW480 cells at 10 uM measured after 48 hrs by DCFH-DA staining based flow cytometry method. In kind it is functional, cell-based. An outline of the steps: (§3)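 Cells treated at 10 μM for 48 h, ROS measured by flow cytometry. Fluorescence intensity expressed relative to vehicle-treated controls; mean ± SEM from 3 independent experiments.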

For series [12], the system named is HCT-116. Description: Antiproliferative activity against human HCT-116 cells assessed as reduction in cell viability at 10 uM measured after 1 to 5 days by MTT assay relative to control. In kind it is functional, cell-based. Conditions: time 1-5 day. An outline of the steps: as §2
Series [13] has as its system SW480. Kind of series: Induction of cell cycle arrest in human SW480 cells assessed as increase in accumulation at G2/M phase at 10 uM measured after 48 hrs by PI/RNaseaA staining based flow cytometry assay. It is filed as functional.
Series [14] has as its system SW480. Description: Induction of apoptosis in human SW480 cells assessed as early apoptotic cells at 10 uM measured after 48 hrs by Annexin V-FITC/PI staining based flow cytometry method (reference value: 2.6%). It is filed as functional.
For series [15], the system named is HCT-116. Description: Induction of cell cycle arrest in human HCT-116 cells assessed as reduction in accumulation at G1 phase at 10 uM measured after 48 hrs by PI/RNaseA staining based flow cytometry assay. It is filed as functional.
Series [16] concerns SW480. Description: Antitumour activity against human SW480 cells xenografted in Balb/c-nu/nu mouse assessed as inhibition of tumour volume at 10 to 20 mg/kg, ip administered every 2 days for 18 days. It is filed as functional, organism-based. The settings on record: dose 10-20 mg/kg, time 18.0 day. In short, it runs like this: (§4)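 SW480 xenografts in nude mice, randomized at 100 mm3 tumour volume into four groups of six. Dosed ip at 10 or 20 mg/kg every two days for 18 days, with vehicle group. Tumour volume and body weight recorded every two days; tumours weighed at end; means ± SD (n = 6).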

Series [17] in a line: Toxicity against BALB/c-nu/nu mouse xenografted with human SW480 cells assessed as body weight at 10 to 20 mg/kg, ip administered every 2 days for 18 days. In kind it is organism-based. The settings on record: in vivo, 432 h, dose 10-20 mg/kg, time 18 day. An outline of the steps:
as §4

In series [18] the test system is U2OS. Kind of series: Antiproliferative activity against human U2OS cells at 2.5 to 10 uM measured after 48 hrs by EdU staining based assay. In kind it is functional, cell-based. The settings on record: dose 2.5-10 µM. An outline of the steps: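 Cells exposed to a range of compound concentrations for 48 h, then EdU click-chemistry staining with DAPI counterstain. Confocal high-content imaging; DAPI-positive nuclei counted as total and EdU-positive as proliferating.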

In series [19] the test system is U2OS. Kind of series: Induction of cell cycle arrest in human U2OS cells assessed as reduction in accumulation at G1 phase at 10 uM measured after 48 hrs by PI/RNaseA staining based flow cytometry assay. In kind it is functional.
The subject of series [20] is HCT-116. Kind of series: Induction of ROS generation in human HCT-116 cells at 10 uM measured after 48 hrs by DCFH-DA staining based flow cytometry method. In kind it is functional, cell-based. An outline of the steps: as §3
The subject of series [21] is U2OS. Description: Induction of apoptosis in human U2OS cells assessed as viable cells at 10 uM measured after 48 hrs by Annexin V-FITC/PI staining based flow cytometry method (reference value: 95.5%). It is filed as functional. Conditions: read-out: Activity.

One may read the inhibition as the share of the control response that was lost under treatment. Regarding `CCC(=O)Nc1cccc(Oc2nc(Nc3ccc(N4CCN(C)CC4)cc3)ncc2Cl)c1`, the Activity result in [1] is given as “Non-Toxic”; in [7], “Non-Toxic”; in the series on U2OS [9], 12.9%; in the series on HCT-116 [10], 10%; with SW480 [14], 16.2%; in [17], “Non-Toxic”. Besides, the result in the series with SW480 [2], with SW480 [5], in the series with HCT-116 [6], with SW480 [11], in the series with HCT-116 [12] and with SW480 [13] was Active. For the same compound, the result in the series with HCT-116 [15], with SW480 [16], with U2OS [18], with U2OS [19] and in the series with HCT-116 [20] was Active. Moreover, in the series on U2OS [3], the inhibition at 10 µM stood at 67.2%. Moreover, the figures for the inhibition (in series [4]; in the series with SW480 [8]) were 92.9% and “Dose-Dependent Effect”, respectively. For the same compound, the viability at 10 µM with U2OS [21] worked out at 81.6%.
